Screening data (PubChem BioAssay)
This excerpt belongs to a sample that is enriched for hits.
CHOP UPR activ = apoptotic UPR (CHOP) activation; CHO-CHOP luciferase reporter, luminescence; percent of tunicamycin response over DMSO baseline; activation, % at 10 µM; 0.34% of 330,000 active;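 active means at 10 µM dose, activation of 40% or more, normalized to positive control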;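 further: 100% = tunicamycin at 10 µg/mL and 0% = DMSO alone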
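assay system = CHO CHOP reporter cells | amount = 500 CHO-CHOP cells per well | buffer or medium = F12 with 10% FBS | incubation = 16-18 h cell attachment, then 6 h compound exposure, 37 °C | detection = luminescence read with Steady-Glo | read-out = percent activation relative to tunicamycin control | controls = tunicamycin high control, DMSO low control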
XBP1 UPR activ = activators of adaptive arm of unfolded protein response (XBP1) | CHO-XBP1 luciferase reporter, IRE1-XBP1 UPR activation, luminescence; percent of tunicamycin response, DMSO as zero | activation, % at 20 µM | 0.33% of 330,000 active;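 active means versus positive control, 20 µM dose yields 30% or more activation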;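 further: 100% = tunicamycin at 10 µg/mL and 0% = DMSO only wells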
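Material – CHO cell line with stable XBP1 luciferase reporter · Buffer or medium – F12 plus 10% FBS · Compound – single point, 20 µM final compound, 1% DMSO · Schedule – 16-18 h cell attachment at 37 °C, then 6 h compound exposure · Signal – Steady-Glo luminescence read · Benchmarks – high control tunicamycin 10 µg/mL final, low control DMSO vehicle only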
CHOP inhibitor = CHOP inhibition in unfolded protein response. CHO-K1 CHOP-promoter luciferase, tunicamycin-induced, 15-18 h. inhibition, % at 10 µM. 3.8% of 220,000 active. AID 2732;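 active means compounds that reduced the stress-induced luciferase reporter signal by more than about 70% of percent inhibition, limit read from the data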;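 further: 0% = tunicamycin plus vehicle and 100% = wells without tunicamycin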
A1 inh = inhibitors of the anti-apoptotic protein A1, read as caspase activation | MEF A1-2A-BIM cells, Caspase-Glo 3/7 luminescence, 3 h; percent of clofoctol response, vehicle zero | caspase activation, % (concentration not given with the values) | 0.066% of 330,000 active | AID 2462;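 active means over half of replicate activation scores above 10%, or exactly half above 10 with the replicate mean above 10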
XBP1 UPR conf = confirmation of adaptive unfolded protein response (XBP1) activators; CHO-XBP1 IRE1-XBP1 luciferase reporter, luminescence; 63% of 1,000 active; shares compounds with XBP1 UPR activ; activation, % at 20 µM; AID 485299;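 active means reporter signal at least 30% of the positive control's activation in two or more of four replicate wells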;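 further: plate controls were DMSO negative control for no effect and tunicamycin 10 µg/mL positive control for full effect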
An asterisk follows results filed as active; nt = not tested or not shown.

SMILES	CHOP UPR activ	XBP1 UPR activ	CHOP inhibitor	A1 inh	XBP1 UPR conf
Cc1c(Cl)c([N+](=O)[O-])nn1CCCC(=O)Nc1cccc(O)c1	4.8	-1.7	17.7	-0.5	nt
COc1ccc(-n2nc(C(=O)NCC(=O)NCCCN3CC(C)CC(C)C3)c3ccccc3c2=O)cc1OC (configuration not stated)	2.9	-2.6	nt	0.2	nt
COc1cc(/C=N/NC(N)=O)c(Br)cc1OCC(=O)Nc1ccccc1C	4.2	109.2*	51.4	0.1	71.7*
COc1ccc(/C=N/NC(=O)c2ccc(CSc3nc(C)cc(C)n3)cc2)cc1O	-0.6	-1.9	7.2	0.2	nt
CC(=O)Nc1ccc(N2CCN(c3ccc(C(F)(F)F)cn3)CC2)nc1	-0.1	-1.3	-21.1	0.6	nt
CC(C)c1ccc(/C=C/C(=O)Nc2nc3ccc([N+](=O)[O-])cc3s2)cc1	16.6	50.1*	53.2	1.0	32.4*
O=C(COC(=O)CCc1ccc(S(=O)(=O)N2CCOCC2)cc1)NC(=O)NC1CCCCC1	-0.6	-3.0	18.4	1.6	nt
COCCCNCCCOc1ccc(C(C)(C)c2ccccc2)cc1	1.5	-2.0	46.4	-0.8	nt
